Screening results as filed in PubChem BioAssay.
Shown are actives, neighbours in structure and some others; about 1.3% of the full set was active somewhere.
DDE Tn7 FP inh: inhibitors of Tn7 peptide binding to fibrin DD(E), primary screen, biochemical, fluorescence polarization, human fibrin, Tn7 probe; 370,000 tested, 0.13% active; FP displacement of FITC-Tn7 peptide from fibrin DD(E); 0% = median of compound wells per plate; Fibrinogen beta chain (Homo sapiens), P02675; inhibition, % at 8.3 µM;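 active = inhibition above the mean of compounds falling within the control limits plus 3 SD of them, cut at about 14% in these data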
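Test system – human fibrin DD(E) · Times – 10 min preincubation, 3 h with tracer, room temperature · Detection – fluorescence polarization of the labelled Tn7 tracer · Measure – percent inhibition normalized to high-control wells · Benchmarks – high control wells with 10 µM unlabelled Aha-Tn7 peptide (full inhibition) · Repeats – singlicate testing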
NRP1-CendR mod: modulators of CendR peptide binding to NRP-1, primary screen, biochemical, fluorescence polarization, uHTS; FAM-RPARPAR peptide binding to NRP-1; 360,000 tested, 0.85% active; AID 602438, 2012; inhibition, % at 25 µM; Neuropilin-1 (Homo sapiens), O14786;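 active = inhibition or corrected inhibition above about 18%, plus a signal ratio from 0.5 to 1.5, limit read from the data, passing the limit was not always enough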
Target sequence (O14786 whole entry, looked up): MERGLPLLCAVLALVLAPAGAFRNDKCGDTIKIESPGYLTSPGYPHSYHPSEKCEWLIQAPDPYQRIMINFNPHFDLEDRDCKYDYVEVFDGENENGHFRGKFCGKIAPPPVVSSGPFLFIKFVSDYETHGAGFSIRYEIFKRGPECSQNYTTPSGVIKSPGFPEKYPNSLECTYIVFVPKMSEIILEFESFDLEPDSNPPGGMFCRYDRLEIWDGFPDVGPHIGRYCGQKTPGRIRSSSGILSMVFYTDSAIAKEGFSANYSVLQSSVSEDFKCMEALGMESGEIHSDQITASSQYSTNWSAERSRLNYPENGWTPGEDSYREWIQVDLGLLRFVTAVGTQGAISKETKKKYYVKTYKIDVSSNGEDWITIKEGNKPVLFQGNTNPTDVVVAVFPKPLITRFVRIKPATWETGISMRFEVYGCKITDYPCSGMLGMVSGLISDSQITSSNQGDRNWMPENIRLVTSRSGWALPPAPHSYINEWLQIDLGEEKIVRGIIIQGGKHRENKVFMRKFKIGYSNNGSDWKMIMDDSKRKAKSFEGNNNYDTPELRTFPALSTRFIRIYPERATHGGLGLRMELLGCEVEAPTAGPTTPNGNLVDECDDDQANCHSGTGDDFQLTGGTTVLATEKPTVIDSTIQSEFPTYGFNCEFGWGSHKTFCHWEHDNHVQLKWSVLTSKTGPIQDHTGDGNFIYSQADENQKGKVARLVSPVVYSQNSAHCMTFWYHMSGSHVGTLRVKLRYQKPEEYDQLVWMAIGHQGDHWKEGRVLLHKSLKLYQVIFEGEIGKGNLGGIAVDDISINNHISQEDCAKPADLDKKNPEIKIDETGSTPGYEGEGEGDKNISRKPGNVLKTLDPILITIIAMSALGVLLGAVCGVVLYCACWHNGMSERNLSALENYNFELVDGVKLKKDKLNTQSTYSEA
Tn6 DDE FP: inhibitors of Tn6 peptide binding to fibrin DD(E), primary screen, biochemical, fluorescence polarization, human fibrin, Tn6 probe. inhibition, % at 8.3 µM. 370,000 tested, 0.21% active. Fibrin DD(E) TRITC-Tn6 fluorescence polarization displacement. Fibrinogen beta chain (Homo sapiens), P02675;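 active = inhibition above a per-campaign cutoff: mean of compounds within control limits plus 3 SD, cut at about 15% in these data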
aDG glyco act: activators of alpha-DG glycosylation, primary screen, uHTS, Pro5-aDG cells, AlphaScreen; activation, % at 10 µM; AID 624168, 2012; alpha-DG glycosylation AlphaScreen (IIH6); 0% Pro5, 100% B10-LARGE cell signal; 360,000 tested, 0.22% active;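 active = activation of at least 8% versus controls, or a plate z-score of at least 8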;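 note: Pro5 are CHO cells carrying HIG-tagged alpha-DG that lacks glycosylation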
Large screens that a line does not name were inactive.

OCC[C@H]1C[C@H](O)[C@@H](O)[C@@]2(CCCCO2)O1	none
Cc1cccc(-n2ncc3c2CCCC3NC(=O)CCN2CCCO2)c1C (configuration not stated)	none
Cc1cc(C)cc(N(CCC(=O)O)S(=O)(=O)c2ccc3ccccc3c2)c1	NRP1-CendR mod 42
O=C(O)CC12CC3CC(C1)CC(n1ncc(NCC4CCCO4)c(Cl)c1=O)(C3)C2 (configuration not stated)	NRP1-CendR mod 25
C#CCNC(=O)C[C@H]1C[C@@]2(C(=O)OC)C(=C[C@H](C(C)C)O[C@@H]2C2CC2)N(Cc2ccccc2)C1=O	none (no result: NRP1-CendR mod, aDG glyco act)
C[C@H](CO)N1C[C@H](C)[C@@H](CN(C)S(=O)(=O)c2cccs2)Oc2ccc(NC(=O)Nc3ccccc3)cc2C1=O	none
CC(C)Cn1c(N)c(C(=O)COC(=O)C2CC(=O)N(Cc3ccccc3Cl)C2)c(=O)n(C)c1=O (configuration not stated)	none
COC(=O)CCC(=O)Nc1ccccc1C(N)=O	none
COc1ccc(-c2nc3ccccc3nc2-c2ccc(OC)c(OC)c2)cc1OC	none
c1ccc(-c2csc(Nc3ccc4c(c3)OCO4)n2)cc1	NRP1-CendR mod 24
Cc1ccc(N/C(N)=N/c2nc(CSc3ccccn3)cc(=O)[nH]2)c(C)c1	none
Cc1ccc(COn2c(-c3ccc(Cl)cc3Cl)nc3ncccc32)cc1	NRP1-CendR mod 33
Cc1nnc(SCCOc2ccccc2)s1	NRP1-CendR mod 51
Cc1nnc(NC(=O)c2ccccc2Oc2ccccc2)s1	none
NNC(=O)c1cc(-c2cccs2)nc2ccccc12	none
COC(=O)C1=C(C)N(C)C(=NCc2ccc(C(F)(F)F)cc2)NC1c1cccc(F)c1 (configuration not stated)	none (no result: NRP1-CendR mod, aDG glyco act)
CCCCn1c(-c2ccco2)nc2oc3ccccc3c(=O)c2c1=O	none
CC(C)[C@H]1COCCS(=O)(=O)N1Cc1cccc(Cl)c1	NRP1-CendR mod 27
COc1ccc(C(=O)NCCN2CCN(C(=O)c3ccc(OC)c(OC)c3)CC2)cc1OC	none
NC(=O)C1CCN(C(=O)CC2(CC(=O)O)CCCCC2)CC1	NRP1-CendR mod 27
O=C(O)CC12CC3CC(C1)CC(n1ncc(NCc4ccco4)c(Cl)c1=O)(C3)C2	none
COC(=O)CCC(=O)Nc1cccc2c(NC(=O)CCC(=O)OC)cccc12	NRP1-CendR mod 20.7
C/C(=N\NC(=O)c1cc(-c2cccs2)nc2ccccc12)c1ccccn1	NRP1-CendR mod 30.2
N#Cc1ccccc1NC(=O)COC(=O)CCc1ccccc1	NRP1-CendR mod 17.2
Cc1nc2ccccn2c1-c1csc(NCc2ccco2)n1	none
O=C(CC(=O)c1ccccc1)Nc1ccc([N+](=O)[O-])cc1	NRP1-CendR mod 25
CCCC1CCC2(CC1)CCC2OC(=S)NCc1cccc(F)c1 (configuration not stated)	none (no result: NRP1-CendR mod, aDG glyco act)
O=C(Cn1cnc2c(NC(=O)OCc3ccccc3)ncnc21)NCCN1CCOCC1	NRP1-CendR mod 29
Cc1ccc(N2CCN(S(=O)(=O)N3CCCCC3)CC2)cc1C	NRP1-CendR mod 31
CCOc1ccc(-n2c(SCC(=O)NN=Cc3ccc(C(=O)O)cc3)nnc2-c2cccnc2)cc1	none (no result: NRP1-CendR mod, aDG glyco act)
Cc1cc(Oc2cccnc2)ccc1NC(=O)CCc1c[nH]c2ccccc12	none (no result: NRP1-CendR mod, aDG glyco act)
OCC[C@@H]1C[C@H](O)[C@@H](O)[C@@]2(CCCCO2)O1	NRP1-CendR mod 27
NS(=O)(=O)c1ccc(NC(=O)c2ccc(S(=O)(=O)N3CCOCC3)o2)cc1	none
C/C=C\C(=O)Nc1cccc(C2=NOC3(C2)C[C@H](C(N)=O)N(C(=O)/C=C/CC)C3)c1 (some centres not stated)	none
Cc1ccc(SCC(=O)OCC(=O)N(CCC#N)c2ccccc2)cc1	NRP1-CendR mod 31
O=C(Nc1cccc(C(F)(F)F)c1)OCCN1CCN(Cc2ccccc2)CCC1=O	NRP1-CendR mod 23
CC(Nc1nc(-c2ccc(F)cc2)cs1)c1nc2cc(C(F)(F)F)ccc2n1CCOCCO (configuration not stated)	NRP1-CendR mod 28
CC1CCCN(c2cccc3c2S(=O)(=O)N([C@H](C)c2ccccc2)C[C@@H](COCc2ccccc2)O3)C1 (some centres not stated)	none (no result: NRP1-CendR mod, aDG glyco act)
O=C(NCc1ccco1)Nc1ccc2snnc2c1	NRP1-CendR mod 40
Cc1cccc(N(CC(=O)NC2CCCC2)C(=O)CS(=O)CC(=O)Nc2ccc3c(c2)OCO3)c1C (configuration not stated)	NRP1-CendR mod 28
COc1ccc(N/C(=C\C(=O)c2ccccc2)c2ccccc2)cc1OC	none (no result: NRP1-CendR mod, aDG glyco act)
Cc1ccccc1NC1=C/C(=N\S(=O)(=O)c2ccc(C(=O)O)cc2)c2ccccc2C1=O	NRP1-CendR mod 24
Cc1cc(NS(=O)(=O)c2ccc(NC(=O)CSc3nnc(-c4ccco4)n3-c3ccc(Cl)cc3)cc2)nc(C)n1	none (no result: NRP1-CendR mod, aDG glyco act)
Cc1ccn2c(-c3csc(NCc4ccccc4)n3)c(C)nc2c1	NRP1-CendR mod 25
CC/C=C/C(=O)N1CC2(CC(c3cccc(NC(=O)c4ccccc4)c3)=NO2)C[C@@H]1C(N)=O (some centres not stated)	NRP1-CendR mod 23
CC(Oc1ccc(Cl)cc1Cl)C(=O)Nc1cccnc1 (configuration not stated)	NRP1-CendR mod 26
Cc1nnc(NC(=O)c2ccccc2C(=O)O)s1	NRP1-CendR mod 34.8
Cc1cc(C(=O)Cn2ncc(Cl)c(Cl)c2=O)c(C)n1CC(F)(F)F	none
O=S1(=O)CC(O)C(O)CS1 (configuration not stated)	none
Cc1ccc2c(c1)Sc1c(ccc3ccccc13)N2	NRP1-CendR mod 48
CC(=O)c1cccc(NC(=O)c2cnn3c(C)cc(C)nc23)c1	none (no result: NRP1-CendR mod, aDG glyco act)
CSc1nnc(-c2cc(Br)ccc2N=Cc2c(C)[nH]n(-c3ccccc3)c2=O)c(=O)[nH]1	NRP1-CendR mod 18
Cc1ccc(C)c(N2C(=O)c3ccc(C(=O)Nc4ccccn4)cc3C2=O)c1	NRP1-CendR mod 22.2
O=C(c1cn[nH]c1)N1CCc2c([nH]c3ccccc23)C1c1c(F)cccc1Cl (configuration not stated)	NRP1-CendR mod 40
CCCCn1c(-c2cccs2)nc2oc3ccccc3c(=O)c2c1=O	NRP1-CendR mod 20.0
CCn1c(SCC(=O)NN=Cc2c[nH]c3ccccc23)nc2ccccc21	none (no result: NRP1-CendR mod, aDG glyco act)
Cc1c(C(=O)OCC(=O)NCCc2ccc(S(N)(=O)=O)cc2)oc2ccccc12	none
COC(=O)c1cc2c(c3c4ccccc4n(S(=O)(=O)c4ccccc4)c13)C(=O)N(Cc1ccc(N(C)C)cc1)C2	none (no result: NRP1-CendR mod, aDG glyco act)
COC(=O)c1ccc(CSc2nc3c(c(=O)[nH]2)CCC3)cc1	none
O=S1(=O)CCOC[C@H](Cc2ccccc2)N1Cc1ccccc1F	NRP1-CendR mod 28
CC1=[N+](C)N(c2ccccc2)C(=O)C1N=Cc1c(Cl)cccc1Cl (configuration not stated)	none
CC(SC(=S)N1CCCC1)C(=O)O (configuration not stated)	NRP1-CendR mod 36
O=S1(=O)CCC(NC(=S)SCCOc2ccccc2)C1 (configuration not stated)	none
COC1=C[C@H](C(=O)NCc2ccc(OC)cc2)C(C)C(c2ccccc2)CC1=O (some centres not stated)	none (no result: NRP1-CendR mod, aDG glyco act)
